The target of series [1] is T1, Nonstructural protein 5A (Hepatitis C virus) (UniProt Q5L478).
T1 sequence (whole entry): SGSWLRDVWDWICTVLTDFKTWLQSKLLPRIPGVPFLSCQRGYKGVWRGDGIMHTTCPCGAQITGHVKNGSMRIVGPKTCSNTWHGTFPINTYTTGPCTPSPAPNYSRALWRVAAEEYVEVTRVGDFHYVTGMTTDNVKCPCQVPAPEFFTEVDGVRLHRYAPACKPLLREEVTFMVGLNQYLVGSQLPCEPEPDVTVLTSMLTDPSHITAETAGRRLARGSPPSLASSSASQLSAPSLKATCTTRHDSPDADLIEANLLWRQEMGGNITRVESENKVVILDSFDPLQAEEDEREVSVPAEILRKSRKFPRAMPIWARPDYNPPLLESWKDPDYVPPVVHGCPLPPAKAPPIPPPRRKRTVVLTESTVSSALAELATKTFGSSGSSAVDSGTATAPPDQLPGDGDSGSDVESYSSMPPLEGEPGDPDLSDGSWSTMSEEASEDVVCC
Kind of series: Inhibition of NS5A M28T mutant in HuH7 cell infected HCV genotype 1a H77 assessed as decrease in viral replication after 4 days by luciferase reporter gene assay relative to wild type protein. The note with it: Hepatitis C virus (isolate H77). In short, it runs like this: (§1)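 Stable subgenomic luciferase replicons in Huh-7 cells: genotype 1a-H77 carrying NS5A substitutions M28T, Q30E, Q30R, Y93C, Y93H or Y93N, tested alongside the wild-type replicon. Cells are incubated 4 days with compound in DMEM with 5% FBS. Luciferase read-out, EC50 by 4-parameter logistic fit, and fold change versus wild type.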
In general terms: In a reporter assay the amount or activity of a reporter protein is the signal.

Series [2] concerns the target T1, Nonstructural protein 5A (Hepatitis C virus). The experiment in a line: Inhibition of NS5A Q30E mutant in HuH7 cell infected HCV genotype 1a H77 assessed as decrease in viral replication after 4 days by luciferase reporter gene assay relative to wild type protein. As to conditions: Hepatitis C virus (isolate H77). The gist of the method:
as §1

Series [3] relates to T2, Nonstructural protein 5A (Hepatitis C virus), Q5L478 [Y93H].
T2 sequence (whole entry): T1 sequence (whole entry) with Y93H
Kind of series: Inhibition of NS5A Y93H mutant in HuH7 cell infected HCV genotype 1a H77 assessed as decrease in viral replication after 4 days by luciferase reporter gene assay relative to wild type protein. As to conditions: Hepatitis C virus (isolate H77). The gist of the method:
as §1

The nature of series [4]: Oral bioavailability in mouse at 3 mg/kg by LC-MS method. It counts as ADME, organism-based. The note with it: in vivo. In short, it runs like this: (§2)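 Single dose, 3 mg/kg, in mouse or rat. IV vehicle: DMSO:Tween 80:PEG-400:D5W 2:5:20:73 (v/v). PO vehicle: Phosol 53 MCT:PEG-400:Poloxamer 124:Cremophor RH40 40:20:20:20 (w/w). Acetonitrile protein precipitation, then LC-MS/MS in negative-ion MRM against an internal standard; LOQ ~20 ng/mL.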

In series [5] the test system is T3, Nonstructural protein 5A (Hepatitis C virus), Q5L478 [Y93N].
T3 sequence (whole entry): T1 sequence (whole entry) with Y93N
Kind of series: Inhibition of NS5A Y93N mutant in HuH7 cell infected HCV genotype 1b Con1 assessed as decrease in viral replication after 4 days by luciferase reporter gene assay relative to wild type protein. As to conditions: Hepatitis C virus (isolate Con1). The gist of the method: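 Stable subgenomic luciferase replicons in Huh-7 cells: genotype 1b-Con1 carrying NS5A Y93H or Y93N, tested alongside the wild-type replicon. Cells are incubated 4 days with compound in DMEM with 5% FBS. Luciferase read-out, EC50 from a 4-parameter logistic fit, expressed as fold change versus wild type.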

Series [6] in a line: Apparent volume of distribution in mouse at 3 mg/kg, iv by LC-MS method. It is filed as ADME, organism-based. The note with it: in vivo, read-out: Vc. The gist of the method: as §2
Series [7] in a line: Plasma clearance in rat at 3 mg/kg, iv by LC-MS method. It is filed as ADME, organism-based. In short, it runs like this:
as §2

A short description of series [8]: AUClast in dog at 1 mg/kg, iv by LC-MS method. It is filed as ADME, organism-based, Canis lupus familiaris. Details: dose 1 mg/kg, route intravenous, time 0 - last. The note with it: in vivo. The gist of the method: (§3)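 Single dose in dog or monkey, 1 mg/kg IV or 2.5 mg/kg PO. Plasma drug measured by LC-MS after acetonitrile protein precipitation with an internal standard. Quantified by linear regression of parent/internal-standard peak-area ratio against spiked standards.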

Series [9] can be described thus: Plasma clearance in dog at 1 mg/kg, iv by LC-MS method. It counts as ADME, organism-based, Canis lupus familiaris. In short, it runs like this:
as §3

Series [10] can be described thus: AUClast in monkey at 1 mg/kg, iv by LC-MS method. Details: dose 1 mg/kg, time 0 - last, route intravenous. The note with it: rhesus monkey, in vivo. It is filed as ADME, organism-based, Macaca mulatta. In short, it runs like this:
as §3

The nature of series [11]: AUClast in mouse at 3 mg/kg, po by LC-MS method. It is filed as ADME, organism-based. More on the design: dose 3 mg/kg, time 0 - last, route oral. As to conditions: in vivo. The gist of the method:
as §2

Series [12] in a line: Half life in rat at 3 mg/kg, po by LC-MS method. The note with it: in vivo. It is filed as ADME, organism-based. The gist of the method: as §2
Series [13] can be described thus: Cmax in rat at 3 mg/kg, po by LC-MS method. It is filed as ADME, organism-based. Details: dose 3 mg/kg, route oral. As to conditions: in vivo. The gist of the method:
as §2

Series [14] can be described thus: Drug level in rat at 3 mg/kg, po at 24 hrs by LC-MS method. The note with it: in vivo, read-out: Drug uptake. It is filed as ADME, organism-based. In short, it runs like this:
as §2

Series [15] in a line: AUClast in rat at 3 mg/kg, po by LC-MS method. Details: dose 3 mg/kg, route oral, time 0 - last. It counts as ADME, organism-based. The note with it: in vivo. The gist of the method: as §2
The nature of series [16]: Oral bioavailability in rat at 3 mg/kg by LC-MS method. It is filed as ADME, organism-based. The note with it: in vivo. In short, it runs like this:
as §2

The nature of series [17]: Tmax in dog at 2.5 mg/kg, po by LC-MS method. It counts as ADME, organism-based, Canis lupus familiaris. The note with it: in vivo. In short, it runs like this:
as §3

Series [18] in a line: Tmax in monkey at 2.5 mg/kg, po by LC-MS method. It counts as ADME, organism-based, Macaca mulatta. As to conditions: rhesus monkey, in vivo. The gist of the method: as §3
Series [19] can be described thus: Drug level in monkey at 2.5 mg/kg, po at 24 hrs by LC-MS method. It is filed as ADME, organism-based, Macaca mulatta. As to conditions: rhesus monkey, in vivo, read-out: Drug uptake. In short, it runs like this:
as §3

The source of these data is ChEMBL document CHEMBL4177761, “Highlights of the Structure-Activity Relationships of Benzimidazole Linked Pyrrolidines Leading to the Discovery of the Hepatitis C Virus NS5A Inhibitor Pibrentasvir (ABT-530)” (J Med Chem, 2018).

Where a chain is given by its changes, count along the chain named.

In the case of `COC(=O)N[C@H](C(=O)N1CCC[C@H]1c1nc2cc([C@H]3CC[C@H](c4cc5nc([C@@H]6CCCN6C(=O)[C@@H](NC(=O)OC)[C@@H](C)OC)[nH]c5cc4F)N3c3cc(F)c(N4CCC(c5ccc(F)cc5)CC4)c(F)c3)c(F)cc2[nH]1)[C@@H](C)OC` [PIBRENTASVIR], the fold change (FC) worked out at 2.1 in series [1], 2.4 in [2], 6.7 in series [3] and 0.6 in series [5]. Besides, the figures for the bioavailability in series [4] and in series [16] were 7.9% and 9.9%, respectively. Also, in series [6], the Vd was 0.09 L/kg. For the same molecule, the clearance is 1.17 mL/min/kg in series [7] and 1.62 mL/min/kg in series [9]. The AUC(0-t) turned out to be 10600 ng·h/mL in series [8], 6470 ng·h/mL in series [10], 20000 ng·h/mL in series [11] and 3600 ng·h/mL in series [15]. For the same molecule, the half-life in [12] was 7 h. This molecule also yielded a Cmax in series [13] of 250 nM. Also, the concentration at 24 h in [14] came to 41 nM; in series [19] it was 17 nM. Further, the Tmax in [17] worked out at 3.67 h; in [18], 4 h.

Broadly, the bioavailability is the share of a dose that reaches the circulation, judged against a reference dose that is usually intravenous. What is called clearance is the volume of plasma or blood freed of the substance per unit of time. One may read the AUC(0-t) as exposure summed from dosing to a finite time, without extrapolation to infinity. What is called half-life is the time in which the quantity being followed falls by half. For orientation: Cmax means the highest concentration seen after dosing. By Tmax is commonly meant the time from dosing to the highest level.
